In ChEMBL document CHEMBL2406982, “Structure-activity relationships of new cyanothiophene inhibitors of the essential peptidoglycan biosynthesis enzyme MurF” (Eur J Med Chem, 2013):
In brackets after ≈: the same amount, converted by molar mass. Activity calls are given as the source filed them. The rule behind the calls is not given here.

What was measured:
[1] = Inhibition of Streptococcus pneumoniae MurF using D-Ala-D-Ala/UMtri-L-Lys as substrate after 15 mins by Malachite green method
Outline: (§1)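 Purified S. pneumoniae MurF in 50 mM Hepes pH 8.0, 50 mM MgCl2, 0.005% Triton X-114, with D-Ala-D-Ala, UMtri-L-Lys and ATP. Compound was added in DMSO (5% v/v final). Reactions ran 15 min at 37 °C, were stopped with Biomol malachite green reagent, and A650 was measured after 5 min. Runs were in duplicate. Residual activity was versus DMSO controls. IC50 was from seven concentrations.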

Staphylococcus aureus [2] = test: Inhibition of Staphylococcus aureus MurF using D-Ala-D-Ala/UMtri-L-Lys as substrate assessed as residual activity at 100 uM after 15 mins by Malachite green method
Outline: (§2)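 S. aureus MurF, purified, assayed in 50 mM Hepes pH 8.0 with 20 mM MgCl2 and 0.005% Triton X-114, with D-Ala-D-Ala, UMtri-L-Lys and ATP. Compound was in DMSO (5% v/v final). After 15 min at 37 °C, Biomol reagent was added and A650 was read 5 min later. Duplicates were run. Residual activity was relative to 5% DMSO controls. IC50 was read as 50% residual activity across seven concentrations.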

[3] = Inhibition of Streptococcus pneumoniae MurF
Streptococcus pneumoniae [4] = test: Antimicrobial activity against Streptococcus pneumoniae R6 by broth microdilution method; format: functional
Outline: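 MIC by CLSI broth microdilution in Mueller-Hinton broth supplemented with 5% (v/v) lysed horse blood.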

Escherichia coli [5] = test: Inhibition of Escherichia coli MurF using D-Ala-D-Ala/UMtri-mDAP as substrate assessed as residual activity at 100 uM after 15 mins by Malachite green method
Outline: (§3)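 Purified E. coli MurF in 50 mM Hepes pH 8.0, 50 mM MgCl2, 0.005% Triton X-114, with D-Ala-D-Ala, UMtri-mDAP and ATP. Compound was added in DMSO (final 5% v/v). Mixtures were incubated 15 min at 37 °C, quenched with Biomol reagent, and absorbance was read at 650 nm after 5 min. Runs were in duplicate. Residual activity was taken versus DMSO-only controls. IC50 came from residual activity at seven concentrations.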

Escherichia coli [6] = test: Antimicrobial activity against Escherichia coli 1411 by broth microdilution method; format: functional, organism-based
Outline: (§4)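 Broth microdilution MIC per CLSI guidelines in Mueller-Hinton broth. E. coli 1411 and AB734 were also tested with added polymyxin B nonapeptide to permeabilise the outer membrane.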

Staphylococcus aureus [7] = test: Antimicrobial activity against Staphylococcus aureus SH1000 by broth microdilution method; format: functional, organism-based
Outline: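 MIC by broth microdilution in Mueller-Hinton broth following CLSI guidelines.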

Streptococcus pneumoniae [8] = test: Inhibition of Streptococcus pneumoniae MurF using D-Ala-D-Ala/UMtri-L-Lys as substrate assessed as residual activity at 100 uM after 15 mins by Malachite green method; outline: as §1
Escherichia coli [9] = test: Antimicrobial activity against Escherichia coli AB734 by broth microdilution method; format: functional, organism-based; outline: as §4
[10] = Inhibition of Escherichia coli MurF using D-Ala-D-Ala/UMtri-mDAP as substrate after 15 mins by Malachite green method; outline: as §3
[11] = Inhibition of Staphylococcus aureus MurF using D-Ala-D-Ala/UMtri-L-Lys as substrate after 15 mins by Malachite green method; outline: as §2

Row | Structure (SMILES) | IC50 [1] | Activity (Staphylococcus aureus [2]) | IC50 [3] | MIC (Streptococcus pneumoniae [4]) | Activity (Escherichia coli [5]) | Activity (Streptococcus pneumoniae [8]) | IC50 [10] | IC50 [11] | Activity (Escherichia coli [6]) | Activity (Staphylococcus aureus [7]) | Activity (Escherichia coli [9])
1 | N#Cc1c(NC(=O)c2cc(S(=O)(=O)N3CCOCC3)c(Cl)cc2Cl)sc2c1CC[C@@H](c1ccc(O)cc1)C2 | – | – | 0.022 µM | – | – | – | – | – | – | – | –
2 | N#Cc1c(NC(=O)c2cc(S(=O)(=O)N3CCNC(=O)C3)c(Cl)cc2Cl)sc2c1CCCC2 | – | 95% | – | – | 91% | 89% | – | – | inactive | inactive | inactive
3 | N#Cc1cccc(CN2CCc3c(sc(NC(=O)c4cc(S(=O)(=O)N5CCOCC5)c(Cl)cc4Cl)c3C#N)C2)c1 | 1.17 µM | – | – | > 128 µg/mL | – | – | 99 µM | 90 µM | inactive | inactive | inactive
4 | CC1CCN(S(=O)(=O)c2cc(C(=O)Nc3sc4c(c3C#N)CCCC4)c(Cl)cc2Cl)CC1 | – | 80% | – | – | 87% | 90% | – | – | inactive | inactive | inactive
5 | COc1ccc(CN2CCc3c(sc(NC(=O)c4cc(S(=O)(=O)N5CCOCC5)c(Cl)cc4Cl)c3C#N)C2)cc1 | 0.6 µM | – | – | > 128 µg/mL | – | – | 82 µM | 95 µM | inactive | inactive | inactive
6 | N#Cc1ccc(CN2CCc3c(sc(NC(=O)c4cc(S(=O)(=O)N5CCOCC5)c(Cl)cc4Cl)c3C#N)C2)cc1 | 1.36 µM | – | – | > 128 µg/mL | – | – | 62 µM | 80 µM | inactive | inactive | inactive
7 | N#Cc1c(NC(=O)c2cc(S(=O)(=O)N3CCOCC3)c(Cl)cc2Cl)sc2c1CCN(Cc1ccc(O)c(C(=O)O)c1)C2 | 1.41 µM | – | – | > 128 µg/mL | – | – | 106 µM | 132 µM | inactive | inactive | inactive
8 | N#Cc1c(NC(=O)c2cc(S(=O)(=O)N3CCOCC3)c(Cl)cc2Cl)sc2c1CCN(c1ccc([N+](=O)[O-])cc1)C2 | – | 83% | – | > 128 µg/mL | 74% | 80% | – | – | inactive | inactive | inactive
9 | CCOC(=O)C1CCN(S(=O)(=O)c2cc(C(=O)Nc3sc4c(c3C#N)CCCC4)c(Cl)cc2Cl)CC1 | – | 100% | – | – | 95% | 100% | – | – | inactive | inactive | inactive

Further lines, with some results ahead:

Row | IC50 [1] | Activity (Staphylococcus aureus [2]) | IC50 [3] | MIC (Streptococcus pneumoniae [4]) | Activity (Escherichia coli [5]) | Activity (Streptococcus pneumoniae [8]) | IC50 [10] | IC50 [11] | Structure (SMILES) | Activity (Escherichia coli [6]) | Activity (Staphylococcus aureus [7]) | Activity (Escherichia coli [9])
10 | 4 µM | 107% | 1 µM | 64 µg/mL (≈ 128 µM) | 100% | – | – | – | N#Cc1c(NC(=O)c2cc(S(=O)(=O)N3CCOCC3)c(Cl)cc2Cl)sc2c1CCCC2 | – | – | –
11 | – | 85% | – | > 128 µg/mL | 104% | 66% | – | – | N#Cc1c(NC(=O)c2cc(S(=O)(=O)N3CCSC3)c(Cl)cc2Cl)sc2c1CCCC2 | inactive | inactive | inactive
12 | – | 79% | – | > 128 µg/mL | 98% | 80% | – | – | CCOC(=O)c1ccc(N2CCc3c(sc(NC(=O)c4cc(S(=O)(=O)N5CCOCC5)c(Cl)cc4Cl)c3C#N)C2)cc1 | inactive | inactive | inactive
13 | – | 85% | – | > 128 µg/mL | 95% | 63% | – | – | N#Cc1ccc(N2CCc3c(sc(NC(=O)c4cc(S(=O)(=O)N5CCOCC5)c(Cl)cc4Cl)c3C#N)C2)cc1 | inactive | inactive | inactive
14 | – | 95% | – | > 128 µg/mL | 91% | 42% | – | – | N#Cc1c(NC(=O)c2cc(S(=O)(=O)N3CCSCC3)c(Cl)cc2Cl)sc2c1CCCC2 | inactive | inactive | inactive
15 | 0.98 µM | – | – | > 128 µg/mL | – | – | 100 µM | 79 µM | N#Cc1c(NC(=O)c2cc(S(=O)(=O)N3CCOCC3)c(Cl)cc2Cl)sc2c1CCN(Cc1ccc(F)cc1)C2 | inactive | inactive | inactive
16 | 0.3 µM | – | – | > 128 µg/mL | – | – | 55 µM | 120 µM | N#Cc1c(NC(=O)c2cc(S(=O)(=O)N3CCOCC3)c(Cl)cc2Cl)sc2c1CCN(Cc1ccc(-c3nnn[nH]3)cc1)C2 | inactive | inactive | inactive
17 | 0.6 µM | – | – | > 128 µg/mL | – | – | 77 µM | 115 µM | COc1ccc(CN2CCc3c(sc(NC(=O)c4cc(S(=O)(=O)N5CCOCC5)c(Cl)cc4Cl)c3C#N)C2)cc1O | inactive | inactive | inactive
18 | 1.09 µM | – | – | 128 µg/mL (≈ 201 µM) | – | – | 101 µM | 94 µM | N#Cc1c(NC(=O)c2cc(S(=O)(=O)N3CCOCC3)c(Cl)cc2Cl)sc2c1CCN(Cc1ccc([N+](=O)[O-])cc1)C2 | inactive | inactive | inactive
